Experiments:
[1] = Multicomponent pharmacokinetics in rat plasma after single i.v. EBI; assay type: in vivo, Sprague-Dawley rats; settings: Sprague-Dawley, iv, n = 6
[2] = system: isoprenaline-induced myocardial infarction (MI) in mice; assay type: in vivo, Kunming mice; settings: 30 mg kg^-1 i.v. for 7 days, seventh day
In short: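 Kunming mice (about 8 weeks, 20–30 g) were randomised into groups of n = 8 and given test compound i.v. for 7 days in 0.5% NaHCO₃:propylene glycol:saline (17:2:81). Isoprenaline chloride 5 mg kg⁻¹ i.p. was given days 4–5 to all groups except control. Lead II ECG ST elevation was recorded under pentobarbital. Day-7 orbital serum was taken for CK, and left-ventricle H&E sections were read at 200×. Single-tailed t test.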

[3] = 0.72 mL kg^-1, AUC0–t, Low dosage: 0.72 mL kg^-1 of 10 times concentrated EBI
[4] = 0.72 mL kg^-1, Cl, Low dosage: 0.72 mL kg^-1 of 10 times concentrated EBI
[5] = 0.72 mL kg^-1, MRT0–t, Low dosage: 0.72 mL kg^-1 of 10 times concentrated EBI
[6] = 0.72 mL kg^-1, Vd, Low dosage: 0.72 mL kg^-1 of 10 times concentrated EBI
[7] = 0.72 mL kg^-1, t 1/2, Low dosage: 0.72 mL kg^-1 of 10 times concentrated EBI
[8] = 3.6 mL kg^-1, AUC0–t, High dosage: 3.6 mL kg^-1 of 10 times concentrated EBI
[9] = 3.6 mL kg^-1, Cl, High dosage: 3.6 mL kg^-1 of 10 times concentrated EBI
[10] = 3.6 mL kg^-1, MRT0–t, High dosage: 3.6 mL kg^-1 of 10 times concentrated EBI
[11] = 3.6 mL kg^-1, Vd, High dosage: 3.6 mL kg^-1 of 10 times concentrated EBI
[12] = 3.6 mL kg^-1, t 1/2, High dosage: 3.6 mL kg^-1 of 10 times concentrated EBI

AUC(0-t) [1, 3] [ng·h/mL]	clearance [1, 4] [mL/min]	MRT last [1, 5] [min]	Vd [1, 6] [L]	half-life [1, 7] [min]	AUC(0-t) [1, 8] [ng·h/mL]	clearance [1, 9] [mL/min]	MRT last [1, 10] [min]	Vd [1, 11] [L]	half-life [1, 12] [min]	Compound	ST segment elevation (ECG) ([2]; P < 0.05 vs. model group)	serum creatine kinase (CK) activity ([2]; P < 0.05 vs. model group)	heart histopathology (H&E staining) ([2]; left ventricle sections)
1510 ± 574	8.5	23.4 ± 5.4	0.9 ± 0.54	74.4 ± 38.4	6860 ± 989	7.5	27 ± 6	1.63 ± 0.65	151 ± 57	O=C(O)[C@H]1O[C@@H](Oc2cc3oc(-c4ccc(O)cc4)cc(=O)c3c(O)c2O)[C@H](O)[C@@H](O)[C@@H]1O [Scutellarin, scutellarin]	seldom occurred	significantly decreased	mild edema, inflammatory infiltration and loss of striations in heart tissue
75.2 ± 43.8	8	8.4 ± 2.4	0.16 ± 0.07	13.8 ± 1.8	393 ± 145	6.83	12 ± 4.2	0.13 ± 0.06	13.2 ± 4.2	O=C(O)/C=C/c1ccc(O)c(O)c1 [Caffeic acid, caffeic acid]			

Reference: article PMC9070076 (RSC Advances, 2019)
